Test results: ChEMBL document CHEMBL3352516, “Synthesis and biological evaluation of largazole analogues with modified surface recognition cap groups” (2014)
Activity calls are given as the source filed them. The calls are words filed in the database; no cut-off is given here.

Key:
HCT-116 [1] = assay: Growth inhibition of human HCT116 cells at 5 uM after 96 hrs by MTS assay; format: functional, cell-based
Procedure, shortened: (§1)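 HCT116 colorectal cells seeded at 3×10⁴ cells/well in quadruplicate, attached overnight, then medium replaced with compound-containing medium; 96 h at 37 °C, 5% CO₂. CellTiter 96 One Solution MTS added, 1.5 h at 37 °C, absorbance at 490 nm. Two experiments, each with 4 replicates, mean with SEM; GI50 taken from growth curves.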

[2] = target: Histone deacetylase 1 (Homo sapiens) (UniProt Q13547); assay: Inhibition of human HDAC1 (unknown origin) at 1 uM using Fluor de Lys substrate fluorimetric assay
Sequence of Histone deacetylase 1 (Homo sapiens) (Q13547 whole entry): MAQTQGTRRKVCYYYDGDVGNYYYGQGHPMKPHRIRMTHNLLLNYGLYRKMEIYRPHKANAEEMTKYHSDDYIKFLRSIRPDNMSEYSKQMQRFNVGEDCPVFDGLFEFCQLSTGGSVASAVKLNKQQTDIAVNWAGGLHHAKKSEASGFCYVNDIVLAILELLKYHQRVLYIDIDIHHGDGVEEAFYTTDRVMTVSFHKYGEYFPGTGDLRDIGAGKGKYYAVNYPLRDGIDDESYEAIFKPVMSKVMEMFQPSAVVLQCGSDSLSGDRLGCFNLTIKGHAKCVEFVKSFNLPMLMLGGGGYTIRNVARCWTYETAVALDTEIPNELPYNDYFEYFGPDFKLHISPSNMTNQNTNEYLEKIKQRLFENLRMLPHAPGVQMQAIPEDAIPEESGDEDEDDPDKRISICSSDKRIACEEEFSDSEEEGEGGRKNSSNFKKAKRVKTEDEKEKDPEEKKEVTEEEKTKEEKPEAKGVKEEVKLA
Procedure, shortened: (§2)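 Recombinant HDAC1 incubated 1 h with inhibitor (0–1 μM) and class I-specific Fluor de Lys substrate, then developer added and fluorescence read. Compound with substrate and developer but no enzyme served as interference control. Three experiments, each in triplicate.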

[3] = target: T1, Histone deacetylase (Homo sapiens) (UniProt Q13547+O15379+Q9UBN7+Q92769+Q9UQL6+Q8WUI4+Q9BY41+Q96DB2+P56524+Q9UKV0+Q969S8); assay: Inhibition of human HDAC in human HCT116 cells assessed as global histone H3 lysine-9 acetylation levels at 0.01 to 1 uM after 24 hrs by Western blotting method; format: cell-based; conditions: HCT-116
Procedure, shortened: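 HCT116 cells treated 24 h with 10 nM, 100 nM or 1 μM compound, or DMSO. Western blot probed with anti-acetyl-H3 primary antibody and β-actin as loading control. Detection by dye-conjugated secondary antibodies on an infrared scanner.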

[4] = target: T2, Protein deacetylase HDAC6 (Homo sapiens) (UniProt Q9UBN7); assay: Inhibition of human HDAC6 (unknown origin) at 0.01 to 5 uM using Fluor de Lys substrate fluorimetric assay
T2 sequence (whole entry): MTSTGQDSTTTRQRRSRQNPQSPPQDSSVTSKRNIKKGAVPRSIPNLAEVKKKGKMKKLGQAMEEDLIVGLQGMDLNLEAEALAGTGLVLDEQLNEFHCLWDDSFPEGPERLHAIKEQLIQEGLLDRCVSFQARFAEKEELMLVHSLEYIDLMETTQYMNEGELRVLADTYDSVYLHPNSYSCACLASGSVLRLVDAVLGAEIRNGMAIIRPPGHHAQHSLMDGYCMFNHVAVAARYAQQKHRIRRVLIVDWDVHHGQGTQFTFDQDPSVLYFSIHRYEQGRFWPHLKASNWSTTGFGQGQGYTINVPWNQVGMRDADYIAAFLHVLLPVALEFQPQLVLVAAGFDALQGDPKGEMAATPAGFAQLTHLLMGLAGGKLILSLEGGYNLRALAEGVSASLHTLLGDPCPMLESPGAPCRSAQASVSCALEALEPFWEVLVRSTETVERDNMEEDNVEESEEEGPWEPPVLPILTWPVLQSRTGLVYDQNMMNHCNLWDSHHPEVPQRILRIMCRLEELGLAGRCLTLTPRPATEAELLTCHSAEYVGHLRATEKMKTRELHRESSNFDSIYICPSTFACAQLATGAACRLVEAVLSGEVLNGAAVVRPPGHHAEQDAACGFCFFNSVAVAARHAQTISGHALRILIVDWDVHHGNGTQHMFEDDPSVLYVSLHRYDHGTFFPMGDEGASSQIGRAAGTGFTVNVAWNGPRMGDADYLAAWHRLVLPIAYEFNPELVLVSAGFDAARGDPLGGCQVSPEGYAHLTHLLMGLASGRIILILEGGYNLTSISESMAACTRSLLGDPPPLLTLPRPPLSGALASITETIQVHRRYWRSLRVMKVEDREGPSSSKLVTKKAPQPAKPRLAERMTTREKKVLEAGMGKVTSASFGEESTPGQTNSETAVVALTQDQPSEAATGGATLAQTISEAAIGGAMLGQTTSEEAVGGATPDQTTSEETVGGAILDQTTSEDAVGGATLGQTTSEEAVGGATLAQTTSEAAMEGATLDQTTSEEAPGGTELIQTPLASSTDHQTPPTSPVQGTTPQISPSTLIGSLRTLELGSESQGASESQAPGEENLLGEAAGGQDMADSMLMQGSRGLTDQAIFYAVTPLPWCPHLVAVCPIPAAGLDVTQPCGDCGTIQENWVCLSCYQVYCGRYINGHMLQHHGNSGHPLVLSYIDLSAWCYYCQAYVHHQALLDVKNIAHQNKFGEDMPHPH
Procedure, shortened: (§3)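 Recombinant HDAC6 incubated 1 h with inhibitor (0–5 μM) and class II-specific Fluor de Lys substrate, then developer added and fluorescence read. Compound with substrate and developer but no enzyme served as interference control. Three experiments, each in triplicate.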

[5] = target: T1, Histone deacetylase (Homo sapiens); conditions: HCT-116, 1 uM
[6] = target: Histone deacetylase 1 (Homo sapiens) (UniProt Q13547); assay: Inhibition of human HDAC1 (unknown origin) at 0.1 uM using Fluor de Lys substrate fluorimetric assay; procedure, shortened: as §2
[7] = Growth inhibition of human HCT116 cells after 96 hrs by MTS assay; format: functional; conditions: HCT-116, 96 h; procedure, shortened: as §1
[8] = target: T2, Protein deacetylase HDAC6 (Homo sapiens); assay: Inhibition of human HDAC6 (unknown origin) at 5 uM using Fluor de Lys substrate fluorimetric assay
Procedure, shortened: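 Recombinant HDAC6 from a fluorimetric kit, with a substrate specific for class II activity. Enzyme, inhibitor (0–5 μM) and Fluor de Lys substrate incubated 1 h, then developer added before the fluorescence read. Compound-only controls without enzyme, with substrate and developer, checked for signal interference. Three independent experiments, each in triplicate.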

HCT-116 [9] = assay: Inhibition of cell proliferation of human HCT116 cells at […] after 96 hrs by MTS assay; format: functional, cell-based
Procedure, shortened: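 HCT116 colorectal cells seeded at 3×10⁴ cells/well in quadruplicate, left to attach overnight, then given fresh medium with compound for 96 h at 37 °C, 5% CO₂. MTS reagent added for 1.5 h, absorbance read at 490 nm. Mean of two experiments, each with 4 replicates.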

[10] = target: T2, Protein deacetylase HDAC6 (Homo sapiens); assay: Inhibition of human HDAC6 (unknown origin) at 1 uM using Fluor de Lys substrate fluorimetric assay; procedure, shortened: as §3
[11] = target: Histone deacetylase 1 (Homo sapiens) (UniProt Q13547); assay: Inhibition of human HDAC1 (unknown origin) at 0.01 to 1 uM using Fluor de Lys substrate fluorimetric assay

SMILES	growth inhibition (GI) (HCT-116 [1])	inhibition [2]	inhibition [3]	inhibition [4]	inhibition [5]	inhibition [6]	GI50 [7]	inhibition [8]	inhibition (HCT-116 [9])	inhibition [10]	inhibition [11]
CCCCCCCC(=O)SCC/C=C/[C@@H]1CC(=O)NCc2nc(cs2)C2=N[C@@](C)(CS2)C(=O)N[C@H](Cc2cccc3ccccc23)C(=O)O1	inactive	< 15%	inactive	inactive	–	–	–	–	–	–	–
CCCCCCCC(=O)SCC/C=C/[C@@H]1CC(=O)NCc2nc(cs2)C2=N[C@](C)(CS2)C(=O)N[C@@H](C(C)C)C(=O)O1	inactive	< 15%	inactive	–	Active	–	–	–	–	–	–
CCCCCCCC(=O)SCC/C=C/[C@@H]1CC(=O)NCc2nc(cs2)C2=N[C@@](C)(CS2)C(=O)N[C@@H](Cc2cccc3ccccc23)C(=O)O1	–	> 90%	Active	–	–	15%	0.056 µM	50%	inactive	50%	Active
CCCCCCCC(=O)SCC/C=C/[C@@H]1CC(=O)NCc2nc(cs2)C2=N[C@@](C)(CS2)C(=O)N[C@@H](C(C)C)C(=O)O1	–	> 90%	Active	Active	–	15%	–	75%	–	–	Active
C=CC[C@@H]1NC(=O)[C@]2(C)CSC(=N2)c2csc(n2)CNC(=O)C[C@@H](/C=C/CCSC(=O)CCCCCCC)OC1=O	–	> 90%	Active	–	–	inactive	0.01 µM	55%	inactive	50%	Active
